Legend:
Assay type in all cases: functional, cell-based
A549 = test: Cytotoxicity against human A549 cells by MTT assay
Method in brief: (§1)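 MTT viability read-out on five human cancer lines tested in parallel: breast MCF-7, hepatocellular SMMC-7721, myeloid leukemia HL-60, colon SW480 and lung A-549. IC50 derived by the Reed and Muench method.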

SMMC-7721 = test: Cytotoxicity against human SMMC7721 cells by MTT assay; method in brief: as §1
SW480 = test: Cytotoxicity against human SW480 cells by MTT assay; method in brief: as §1
MCF7 = test: Cytotoxicity against human MCF7 cells by MTT assay; method in brief: as §1
HL-60 = test: Cytotoxicity against human HL60 cells by MTT assay; method in brief: as §1

Measured: IC50

C/C=C1/C[N+]2([O-])[C@H]3C[C@@]45C(=Nc6cc7c(c(OC)c64)OCO7)OC[C@H]3[C@H]1C[C@@H]52
> 40 µM: all assays above

C/C=C1/C[N+]2([O-])CC[C@]34C=C(CO)[C@H]1C[C@@]32Nc1ccccc14 (stereo not given in full)
> 40 µM: all assays above

C/C=C1/CN2[C@H]3C[C@@H]1[C@@H]1COC4=Nc5c(cc(OC)c(OC)c5OC)[C@@]43C[C@@H]12
> 40 µM: all assays above

COC/C=C1\C[N+]2([O-])[C@H]3C[C@@]45C(=Nc6cc7c(c(OC)c64)OCO7)OC[C@H]3[C@H]1C[C@@H]52
> 40 µM: all assays above

COC/C=C1\CN2[C@H]3C[C@@H]1[C@@H]1COC4=Nc5cc6c(c(O[C@@H]7O[C@H](CO)[C@@H](O)[C@H](O)[C@H]7O)c5[C@@]43C[C@@H]12)OCO6
> 40 µM: all assays above

COc1cc(OC)c2c(c1)[C@@]13C[C@H]4[C@@H](COC1=N2)[C@H]1C[C@@H]3N4C/C1=C\CO
> 40 µM: all assays above

COc1c2c(cc3c1[C@@]14C[C@H]5[C@@H](COC1=N3)[C@H]1C[C@@H]4N5C/C1=C\CO)OCO2
> 40 µM: all assays above

C/C=C1/CN2[C@H]3C[C@@H]1[C@@H]1COC4=Nc5c(OC)cc(OC)cc5[C@@]43C[C@@H]12
> 40 µM: all assays above

— ChEMBL document CHEMBL1781886, “Monoterpenoid indole alkaloids from Gardneria ovata” (J Nat Prod, 2011)
